Results taken from ChEMBL document CHEMBL1137716, “Novel modifications in the series of O-(2-phthalimidoethyl)-N-substituted thiocarbamates and their ring-opened congeners as non-nucleoside HIV-1 reverse transcriptase inhibitors” (Eur J Med Chem, 2009).
pEC50: −log10 of the molar value. Active and inactive are the calls of the source. No rule for the calls is given here.

Columns and labels:
[1] = system: Human immunodeficiency virus 1; assay: Antiviral activity against wild type HIV1 3B in human MT4 cells assessed as protection against viral induced cytopathogenicity by MTT assay; format: functional, organism-based; details: Human immunodeficiency virus 1, 3B
Summary of the method: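 MT-4 cells infected with HIV-1; 50% protection from virus-induced cytopathogenicity read by MTT method; EC50 in micromolar; mean of three separate experiments, triplicate samples varying under 10%.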

[2] = system: Human immunodeficiency virus 1; assay: Antiviral activity against HIV1 3B Y181C/K103N double mutant in human MT4 cells assessed as protection against viral induced cytopathogenicity by MTT assay; format: functional, organism-based
Summary of the method: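 MT-4 cells infected with HIV-1 carrying the NNRTI-resistance mutation were assayed for protection from virus-induced cytopathogenicity, read out as cell viability by MTT. EC50 is the compound concentration giving 50% protection. Values are means of three separate experiments, with variation among triplicate samples under 10%. Efavirenz served as the reference.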

[3] = Selectivity index, ratio of CC50 for human MT4 cells to EC50 for HIV1 3B; format: toxicity, cell-based; details: read-out: Ratio CC50/EC50
Summary of the method: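 Ratio of CC50 in mock-infected MT-4 cells to EC50 for protection from HIV-1 cytopathogenicity, both read by MTT method.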

[4] = Cytotoxicity against mock-infected human MT4 cells by MTT assay; format: cell-based
Summary of the method: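 Mock-infected MT-4 cells, tested in parallel with the antiviral assay; viability read by MTT method; CC50 is the concentration lowering viability by 50%; mean of three separate experiments, triplicate variation under 10%.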

| Compound | pEC50 [1] | Activity [2] | selectivity ratio [3] | CC50 [4] [µM] |
| --- | --- | --- | --- | --- |
| CC(=O)c1ccc(NC(=S)OCCN2C(=O)c3ccccc3C2=O)cc1 | 6.85 | – | – | – |
| O=C1c2ccccc2C(=O)N1CCOC(=S)Nc1ccc(I)cc1 | 7.70 | – | – | – |
| O=C(O)c1ccccc1C(=O)NCCOC(=S)Nc1cc(F)cc(F)c1 | 4.21 | inactive | > 1.6 | > 100 |
| Cc1ccc2c(c1)C(=O)N(CCOC(=S)Nc1ccc(C)c(Cl)c1)C2=O | 6.40 | inactive | 165 | 66 |
| O=C1c2ccccc2C(=O)N1CCOC(=S)NC1CCCCCCC1 | 6.22 | – | > 167 | > 100 |
| O=C(O)c1ccccc1C(=O)NCCOC(=S)Nc1c(F)cc(F)cc1F | 5.14 | inactive | > 13.9 | > 100 |
| C=CCNC(=S)OCCN1C(=O)c2ccccc2C1=O | < 4.00 | – | – | > 100 |
| O=C1c2ccccc2C(=O)N1CCOC(=S)NC1CCCC1 | 4.96 | – | > 9.1 | > 100 |
| Cc1ccc2c(c1)C(=O)N(CCOC(=S)NC1CCCCC1)C2=O | 6.52 | inactive | > 333 | > 100 |
| O=C(O)c1ccccc1C(=O)NCCOC(=S)Nc1ccc(F)cc1F | 5.42 | inactive | > 26.3 | > 100 |
| Cc1ccc(NC(=S)OC[C@@H](C)NC(=O)c2ccccc2C(=O)O)cc1 | 5.64 | inactive | > 43.5 | > 100 |
| COc1ccc(NC(=S)OCCN2C(=O)c3ccccc3C2=O)cc1 | 7.52 | – | – | – |
| COc1ccc(C)cc1NC(=S)OCCNC(=O)c1ccccc1C(=O)O | 4.06 | – | > 1.1 | > 100 |
| O=C1c2ccccc2C(=O)N1CCOC(=S)Nc1cc(Cl)ccc1Cl | 4.38 | – | > 2.4 | > 100 |
| Cc1ccc(NC(=S)OCCNC(=O)c2ccccc2C(=O)O)cc1Cl | 5.37 | – | > 23.2 | > 100 |
| O=C1c2ccccc2C(=O)N1CCOC(=S)Nc1cccc(Cl)c1Cl | 4.52 | – | > 3.3 | > 100 |
| O=C1c2ccccc2C(=O)N1CCOC(=S)Nc1ccccc1 | 5.92 | – | – | – |
| COc1ccc(CCNC(=S)OCCN2C(=O)c3ccccc3C2=O)cc1OC | 5.10 | inactive | > 12.5 | > 100 |
| O=C1c2ccccc2C(=O)N1CCOC(=S)Nc1cc(F)cc(F)c1 | 5.05 | inactive | > 11.1 | > 100 |
| Cc1cc(Cl)ccc1NC(=S)OCCN1C(=O)c2ccccc2C1=O | 4.57 | – | > 3.7 | > 100 |
| C[C@@H](COC(=S)Nc1ccc(Cl)cc1)NC(=O)c1ccccc1C(=O)O | 5.64 | inactive | > 43.5 | > 100 |
| Cc1ccc(NC(=S)OCCN2C(=O)c3ccc(C)cc3C2=O)cc1 | 7.70 | inactive | 3450 | 69 |

| Compound | pEC50 [1] | Activity [2] | selectivity ratio [3] | CC50 [4] [µM] |
| --- | --- | --- | --- | --- |
| CC(C)(C)c1ccc2c(c1)C(=O)N(CCOC(=S)Nc1ccc(Cl)cc1)C2=O | 5.92 | inactive | 45.8 | 55 |
| Cc1ccc2c(c1)C(=O)N(CCOC(=S)Nc1ccc(Br)cc1)C2=O | 8.10 | inactive | 7380 | 59 |
| O=C1c2ccccc2C(=O)N1CCOC(=S)Nc1ccc(Cl)cc1 | 7.40 | – | – | – |
| O=C1c2ccccc2C(=O)N1CCOC(=S)Nc1ccc(Cl)c(Cl)c1Cl | 4.96 | inactive | > 9.1 | > 100 |
| O=C(O)c1ccccc1C(=O)NCCOC(=S)Nc1c(F)cccc1F | 4.35 | inactive | > 2.2 | > 100 |
| Cc1cccc(Cl)c1NC(=S)OCCN1C(=O)c2ccccc2C1=O | 4.64 | – | > 4.3 | > 100 |
| O=C1c2ccccc2C(=O)N1CCOC(=S)NCc1ccccc1 | 4.59 | – | > 3.8 | > 100 |
| Cc1cc(C)cc(NC(=S)OCCN2C(=O)c3ccccc3C2=O)c1 | 5.40 | – | > 25 | > 100 |
| O=C1c2ccccc2C(=O)N1CCOC(=S)NC1CC1 | < 4.00 | – | – | > 100 |
| C[C@@H](COC(=S)Nc1ccc(Cl)cc1)N1C(=O)c2ccccc2C1=O | 6.70 | inactive | 420 | 84 |
| Cc1cc(Br)cc(C)c1NC(=S)OCCN1C(=O)c2ccccc2C1=O | 5.05 | inactive | > 11.1 | > 100 |
| O=C1c2ccccc2C(=O)N1CCOC(=S)NCC1CCCCC1 | 5.96 | inactive | > 91 | > 100 |
| COc1ccc(Cl)cc1NC(=S)OCCN1C(=O)c2ccccc2C1=O | 4.32 | – | > 2.1 | > 100 |
| O=C1c2ccccc2C(=O)N1CCOC(=S)Nc1c(F)c(F)cc(F)c1F | 5.00 | inactive | > 10 | > 100 |
| O=C1c2ccccc2C(=O)N1CCOC(=S)Nc1ccc(F)cc1 | 7.00 | – | – | – |
| Cc1cc(Br)ccc1NC(=S)OCCN1C(=O)c2ccccc2C1=O | 4.72 | – | > 5.3 | > 100 |
| CC(=O)c1ccc(NC(=S)OCCN2C(=O)c3ccc(C)cc3C2=O)cc1 | 7.15 | inactive | > 1430 | > 100 |
| O=C1c2ccccc2C(=O)N1CCOC(=S)Nc1ccc([N+](=O)[O-])cc1Cl | < 4.00 | – | – | > 100 |
| Cc1ccc(NC(=S)OCCN2C(=O)c3ccc(C(C)(C)C)cc3C2=O)cc1 | 5.82 | inactive | 28 | 42 |
| Cc1ccc2c(c1)C(=O)N(CCOC(=S)Nc1ccc(Cl)c(Cl)c1)C2=O | 6.70 | inactive | 250 | 50 |
| O=C1c2ccccc2C(=O)N1CCOC(=S)Nc1ccc(Cl)cc1Cl | < 4.00 | – | – | > 100 |
| O=C1c2ccccc2C(=O)N1CCOC(=S)Nc1c(F)cccc1F | 5.15 | inactive | > 14.3 | > 100 |

| Compound | pEC50 [1] | Activity [2] | selectivity ratio [3] | CC50 [4] [µM] |
| --- | --- | --- | --- | --- |
| COc1ccc(NC(=S)OCCNC(=O)c2ccccc2C(=O)O)cc1OC | 4.80 | – | > 6.2 | > 100 |
| CC(COC(=S)Nc1ccc(Cl)cc1)N1C(=O)c2ccccc2C1=O (racemic) | 7.30 | – | – | – |
| O=C1c2ccccc2C(=O)N1CCOC(=S)Nc1ccc(Cl)c(C(F)(F)F)c1 | 5.10 | – | 10.5 | 84 |
| O=C1c2ccccc2C(=O)N1CCOC(=S)NCCc1ccccc1 | 5.04 | inactive | > 10.9 | > 100 |
| O=C1c2ccccc2C(=O)N1CCOC(=S)Nc1cc(F)ccc1F | 5.10 | inactive | > 12.5 | > 100 |
| O=C1c2ccccc2C(=O)N1CCOC(=S)Nc1ccc(Br)cc1 | 7.52 | – | – | – |
| Cc1ccc(NC(=S)OCCN2C(=O)c3ccccc3C2=O)cc1Cl | 6.10 | inactive | > 125 | > 100 |
| O=C1c2ccccc2C(=O)N1CCOC(=S)Nc1ccc(Cl)c(Cl)c1 | 6.70 | inactive | > 500 | > 100 |
| O=C(O)c1ccccc1C(=O)NCCOC(=S)Nc1cc(F)ccc1F | 4.29 | inactive | > 2 | > 100 |
| Cc1ccc(NC(=S)OCCN2C(=O)c3ccccc3C2=O)cc1 | 7.70 | – | – | – |
| N#Cc1ccc(NC(=S)OCCN2C(=O)c3ccccc3C2=O)cc1 | 7.15 | – | – | – |
| Cc1ccc(Cl)cc1NC(=S)OCCNC(=O)c1ccccc1C(=O)O | 4.52 | – | > 3.3 | > 100 |
| Cc1ccc(NC(=S)OCCNC(=O)c2ccccc2C(=O)O)c(C)c1 | 4.28 | – | > 1.9 | > 100 |
| Cc1ccc(NC(=S)OCCN2C(=O)c3ccccc3C2=O)c(C)c1 | 5.22 | – | > 16.7 | > 100 |
| Cc1ccc(Cl)cc1NC(=S)OCCN1C(=O)c2ccccc2C1=O | < 4.00 | – | – | > 100 |
| CCc1ccc(NC(=S)OCCN2C(=O)c3ccccc3C2=O)cc1 | 7.10 | – | – | – |
| Cc1cccc(C)c1NC(=S)OCCN1C(=O)c2ccccc2C1=O | 4.12 | – | > 1.3 | > 100 |
| O=C1c2ccccc2C(=O)N1CCOC(=S)Nc1cc(Cl)cc(Cl)c1 | 4.92 | – | > 8 | > 100 |
| O=C1c2ccccc2C(=O)N1CCOC(=S)Nc1c(Cl)cccc1Cl | 4.68 | – | > 4.8 | > 100 |
| Cc1ccc2c(c1)C(=O)N(CCOC(=S)Nc1ccc(Cl)cc1)C2=O | 7.60 | – | – | – |
| O=C1c2ccccc2C(=O)N1CCOC(=S)NCc1ccco1 | < 4.00 | inactive | – | > 100 |
